The text below walks through data of ChEMBL document CHEMBL1149433, “PABA/NO as an anticancer lead: analogue synthesis, structure revision, solution chemistry, reactivity toward glutathione, and in vitro activity” (J Med Chem, 2006).

Values after ≈ are worked out from the molar mass of the structure shown. Active and inactive are the calls of the source. No cut-off for these calls is given here.

For data set [1], the system named is HCT-15. Briefly: Cytotoxicity against human colon cancer HCT15 cell line. The conditions noted are these: for CC50: read-out: LC50 (the source's name). It counts as functional. The method in brief:
(§1)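 Cells grown 24 h at 37 °C in RPMI 1640 with 5% FBS and 2 mM L-glutamine before dosing. Compounds were diluted from DMSO stocks to 10^-8 to 10^-4 M (five log concentrations) and incubated 48 h. Cells were TCA-fixed and stained with sulforhodamine B, with OD read at 515 nm. GI50, TGI and LC50 come from percent growth versus log concentration curves.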

Data set [2] has as its system LOX IMVI. Nature of the data set: Cytotoxicity against human melanoma cancer LOXIMVI cell line. It counts as functional. In outline:
as §1

Data set [3] deals with OVCAR-3. Nature of the data set: Cytotoxicity against human ovarian cancer OVACAR3 cell line. It counts as functional. The settings on record: for CC50: read-out: LC50 (the source's name). The method in brief: as §1
Data set [4] has as its system CAKI-1. Nature of the data set: Cytotoxicity against human renal cancer CAKI1 cell line. In kind it is functional. The settings on record: for CC50: read-out: LC50 (the source's name). In outline:
as §1

A further data set concerns HL-60. Briefly: Inhibition of human myeloid leukemia HL60 cell viability. It counts as functional, cell-based.
The subject of a further data set is NIH3T3. Briefly: Cytotoxicity against mouse embryonic fibroblast NIH3T3 cell line. It counts as functional, cell-based.
Data set [5] can be described thus: Solubility in phosphate buffer at 37 degC. In kind it is physicochemical. In outline: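 Maximum solubility was measured in 0.1 M phosphate buffer at pH 7.4 and 37 °C.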
Data set [6] deals with HCT-15. Briefly: Cytotoxicity against human colon cancer HCT15 cell line at 100 uM. It counts as functional, cell-based. In outline:
as §1

For data set [7], the system named is LOX IMVI. Briefly: Cytotoxicity against human melanoma cancer LOXIMVI cell line at 100 uM. In kind it is functional, cell-based. The method in brief:
as §1

Data set [8] relates to OVCAR-3. Nature of the data set: Cytotoxicity against human ovarian cancer OVACAR3 cell line at 100 uM. It counts as functional, cell-based. The method in brief: as §1
In data set [9] the test system is CAKI-1. Briefly: Cytotoxicity against human renal cancer CAKI1 cell line at 100 uM. It counts as functional, cell-based. The method in brief:
as §1

Usually GI50 stands for the concentration giving 50% growth inhibition. A lower GI50 goes with more potent growth inhibition. In general, TGI refers to the concentration at which net growth stops. Low readings indicate greater sensitivity of the cells, high ones lower sensitivity of the cells. In general, IC50 refers to the concentration that gives 50% inhibition. Read a high IC50 as lower potency. Broadly, the solubility is the concentration that dissolves in the medium under given conditions. The low end stands for little dissolved substance, the high end for much dissolved substance. On to `CNc1ccc(C(=O)Oc2cc(O/N=[N+](\[O-])N(C)C)c([N+](=O)[O-])cc2[N+](=O)[O-])cc1`, for which the GI50 came out at 2 µM in the data set on HCT-15 [1], 1.9 µM in the data set on LOX IMVI [2], 2.6 µM in the data set with OVCAR-3 [3] and 1.8 µM with CAKI-1 [4]. Also, the total growth inhibition concentration (TGI) in the data set with HCT-15 [1] amounted to 5.3 µM; in the data set with LOX IMVI [2], 4.4 µM; with OVCAR-3 [3], 6.9 µM; in the data set with CAKI-1 [4] it was 4 µM. For the same compound, the CC50 in the data set on HCT-15 [1] was determined as 19 µM; with OVCAR-3 [3], 2.6 µM; in the data set on CAKI-1 [4], 8.9 µM. For the same compound, the 50% inhibitory concentration (IC50) in the data set with HL-60 came to 6.3 µM; with NIH3T3 it was 5.6 µM. Besides, the solubility in data set [5] was less than 2 µM.
Regarding `CN(C)/[N+]([O-])=N/Oc1cc(Nc2ccc(C(=O)O)cc2)c([N+](=O)[O-])cc1[N+](=O)[O-]`, in the data set on OVCAR-3 [3], growth was halved (GI50) at 5.5 µM, the total growth inhibition concentration (TGI) came out at 9 µM and the CC50 stood at 100 µM. Also, in the data set with HL-60, the IC50 worked out at 9.1 µM. Besides, 73 µM corresponded to half-maximal inhibition with NIH3T3 (IC50). Moreover, the solubility in [5] was more than 3000 µM.
With `CN(c1cccc(C(=O)O)c1)c1cc(O/N=[N+](\[O-])N(C)C)c([N+](=O)[O-])cc1[N+](=O)[O-]`, the outcome in the data set with HCT-15 [6], with LOX IMVI [7], in the data set on OVCAR-3 [8] and with CAKI-1 [9] was inactive. The half-inhibitory concentration (IC50) amounted to 11.6 µM with HL-60 and 83 µM in the data set on NIH3T3. The compound further yielded a solubility in [5] of 3000 µM (≈ 1260 µg/mL).
For the compound `CN(C)/[N+]([O-])=N/Oc1cc(Nc2cccc(C(=O)O)c2)c([N+](=O)[O-])cc1[N+](=O)[O-]`, in the data set on HCT-15 [1], the concentration for 50% growth inhibition (GI50) came out at 20 µM, the TGI turned out to be 36 µM and the CC50 amounted to 68 µM. The compound further came in with an LC50 (concentration giving 50% net cell kill) in the data set with LOX IMVI [2] of 60 µM. For the same compound, in the data set with OVCAR-3 [3], the GI50 stood at 3.9 µM, the TGI was found to be 30 µM and the CC50 was determined as 58 µM. In addition, in the data set with CAKI-1 [4], the concentration for 50% growth inhibition (GI50) turned out to be 2.2 µM, total growth inhibition (TGI) required 51 µM and the CC50 is more than 100 µM. The same compound showed a concentration for half-maximal inhibition (IC50) in the data set with NIH3T3 of 80 µM. The same compound came in with a solubility in [5] of more than 2000 µM.
